For 14 compounds, CC50 and IC50 results are on record in ChEMBL document CHEMBL1134517, “Amphiphilic anionic analogues of galactosylceramide: synthesis, anti-HIV-1 activity, and gp120 binding” (J Med Chem, 2001).

A value given as a limit tells only on which side of the number the result lay.

What is called CC50 is the concentration that lowers cell viability or growth by half. Lower therefore signals harm at low concentration. For orientation: IC50 means the concentration at which inhibition is half-maximal.

Conditions in all cases: Homo sapiens
Assay [1] deals with CEM-SS. The experiment in a line: Cytotoxicity was evaluated in vitro on CEM-SS cells. Format: functional.
Assay [2] relates to MT4. Kind of assay: Anti-HIV-1 activity evaluated in vitro on MT-4 cells. Format: functional, cell-based. The essentials: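 MT4 cells (RPMI, 10% fetal calf serum) infected with HIV-1 IIIB at a dose killing 90% of cells by day 5. Compounds in DPBS added after viral adsorption. Protection from the viral cytopathic effect read by MTT viability assay. IC50 derived from curves of protection percentage against drug concentration.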

For assay [3], the system named is MT4. The experiment in a line: Cytotoxicity was evaluated in vitro on MT-4 cells. Format: functional. The essentials: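 Uninfected MT4 cells incubated 5 days at 37 °C with various concentrations of galactolipid in DPBS. Proliferation and viability read by colorimetric MTT assay.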
Assay [4] relates to CEM-SS. Kind of assay: Anti-HIV-1 activity evaluated in vitro on CEM-SS cells. Format: functional, cell-based. The essentials:
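CEM-SS cells (RPMI, 10% fetal calf serum) infected with HIV-1 LAI grown in CEM-SS cells. Galactolipids in DPBS (or as phospholipid/cholesterol liposomes) added after viral adsorption. After 5 days, reverse transcriptase activity in supernatant measured, and inhibition calculated against untreated infected cells. IC50 taken from median-effect plot of dose-effect data. Triplicate per concentration, experiment repeated twice.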

For the compound `CCCCCCCCCCCCCC(=O)NC(CO[C@@H]1O[C@H](CO)[C@H](O)[C@H](O)[C@H]1O)C(=O)NCCO` (stereo not given in full), the CC50 in the assay with CEM-SS [1] and in the assay on MT4 [3] was above 100 µM each time. Moreover, the half-inhibitory concentration (IC50) with MT4 [2] and in the assay with CEM-SS [4] was above 100 µM throughout.

Regarding `CCCCCCCCCCCCCCNC(=O)C(CO[C@@H]1O[C@H](CO)[C@H](O)[C@H](O)[C@H]1O)NC(=O)CCC(=O)NCCS(=O)(=O)O` (stereo not given in full), the cytotoxic concentration (CC50) in the assay on CEM-SS [1] and with MT4 [3] was above 100 µM each time. Further, the results for the IC50 with MT4 [2] and with CEM-SS [4] were above 100 µM and 50 µM, respectively.

For the compound `CCCCCCCCCCCCCC(=O)NC(CO[C@@H]1O[C@H](CO)[C@H](O)[C@H](O)[C@H]1O)C(=O)O` (stereo not given in full), the CC50 in the assay with CEM-SS [1] and in the assay with MT4 [3] was above 100 µM each time. Besides, the IC50 with MT4 [2] is above 100 µM; with CEM-SS [4] it was 20 µM.

Turning to `CCCCCCCCCCCCCC(=O)NC(CO[C@@H]1O[C@H](CO)[C@H](O)[C@H](O)[C@H]1O)C(=O)NCCOS(=O)(=O)O` (stereo not given in full), the CC50 in the assay on CEM-SS [1] and in the assay with MT4 [3] was above 100 µM throughout. In addition, the half-inhibitory concentration (IC50) in the assay on MT4 [2] was 20 µM; in the assay on CEM-SS [4] it was 10 µM.

On to `CCCCCCCCCCCCCCNC(=O)C(N)CO[C@@H]1O[C@H](CO)[C@H](O)[C@H](O)[C@H]1O` (stereo not given in full), for which, in the assay on CEM-SS [4], it took 60 µM to reach half-maximal inhibition (IC50).

Take `CCCCCCCCCCCCCCNC(=O)C(CO[C@@H]1O[C@H](CO)[C@H](O)[C@H](O)[C@H]1O)NC(=O)CCC(=O)O` (stereo not given in full): the CC50 in the assay on CEM-SS [1] and with MT4 [3] was above 100 µM throughout. For the same compound, the IC50 in the assay with MT4 [2] and with CEM-SS [4] was above 100 µM throughout.

Regarding `O=C(O)CCCCCCCCCCC(=O)N(CCCCCCCC(F)(F)C(F)(F)C(F)(F)C(F)(F)C(F)(F)C(F)(F)C(F)(F)C(F)(F)F)CCO[C@@H]1O[C@H](CO)[C@H](O)[C@H](O)[C@H]1O`, the cytotoxic concentration (CC50) in the assay on CEM-SS [1] and in the assay on MT4 [3] was above 18 µM throughout. For the same compound, the IC50 in the assay with MT4 [2] and in the assay with CEM-SS [4] was above 18 µM throughout.

Consider `NC(CO[C@@H]1O[C@H](CO)[C@H](O)[C@H](O)[C@H]1O)C(=O)NCCCCCCCCCCCC(=O)O` (stereo not given in full), for which the cytotoxic concentration (CC50) in the assay with CEM-SS [1] and in the assay with MT4 [3] was above 100 µM throughout. Besides, the 50% inhibitory concentration (IC50) in the assay on MT4 [2] and with CEM-SS [4] was above 100 µM in each case.

Turning to `O=C(O)CCCCCCCCCCCNC(=O)C(CO[C@@H]1O[C@H](CO)[C@H](O)[C@H](O)[C@H]1O)NC(=O)CCC(=O)O` (stereo not given in full), the CC50 with CEM-SS [1] and in the assay with MT4 [3] was above 100 µM each time. The IC50 with MT4 [2] and in the assay on CEM-SS [4] was above 100 µM throughout.

In the case of `CCCCCCCCCCCCCCNC(=O)C(CO[C@@H]1O[C@H](CO)[C@H](O)[C@H](O)[C@H]1O)NP(=O)(O)OC` (stereo not given in full), the half-maximal cytotoxic concentration (CC50) with CEM-SS [1] and in the assay with MT4 [3] was above 100 µM in each case. For the same compound, the IC50 with MT4 [2] and with CEM-SS [4] was above 100 µM in each case.

Turning to `CCCCCCCCCCCCCC(=O)NCC(NC(=O)CCCCCCCCCCCCC)C(=O)NCCNC(=O)C(O)C(O)C(O[C@@H]1O[C@H](CO)[C@H](O)[C@H](O)[C@H]1O)C(O)CO` (stereo not given in full), the half-maximal cytotoxic concentration (CC50) with CEM-SS [1] and with MT4 [3] was above 100 µM throughout. Also, the IC50 in the assay on MT4 [2] and with CEM-SS [4] was above 100 µM in each case.

`CCCCCCCCCCCCCC(=O)NCC(NC(=O)CCCCCCCCCCCCC)C(=O)NCCN(CCNC(=O)C(O)C(O)C(O[C@@H]1O[C@H](CO)[C@H](O)[C@H](O)C1O)C(O)CO)CCNC(=O)C(O)C(O)C(O[C@@H]1O[C@H](CO)[C@H](O)[C@H](O)[C@H]1O)C(O)CO` (stereo not given in full): the CC50 in the assay with CEM-SS [1] is 44 µM; in the assay on MT4 [3], 38 µM. Also, the half-maximal inhibitory concentration (IC50) with MT4 [2] amounted to 33 µM; in the assay with CEM-SS [4], 32 µM.

In the assay with CEM-SS [4], `NC(CO[C@@H]1O[C@H](CO)[C@H](O)[C@H](O)[C@H]1O)C(=O)NCCCCCCCCCCCC(F)(F)C(F)(F)C(F)(F)C(F)(F)C(F)(F)C(F)(F)F` (stereo not given in full) came in with an IC50 of 40 µM.

Take `CCCCCCCCCCCCCCNC(=O)C(CO[C@@H]1O[C@H](CO)[C@H](O)[C@H](O)[C@H]1O)NC(=O)CCCCCCCCCCC(=O)O` (stereo not given in full): the half-maximal cytotoxic concentration (CC50) with CEM-SS [1] and in the assay with MT4 [3] was above 100 µM in each case. Besides, the IC50 in the assay with MT4 [2] and in the assay on CEM-SS [4] was above 100 µM in each case.
